The text below walks through data of ChEMBL document CHEMBL1153115, “Synthesis, antimalarial activity and cytotoxicity of 4-aminoquinoline-triazine conjugates” (Bioorg Med Chem Lett, 2010).

The test system of one assay is Vero. Briefly: Cytotoxicity against african green monkey Vero cells. Type of assay: cell-based. To be noted: Chlorocebus sabaeus. The essentials: (§1)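 Cytotoxicity was run in parallel on three mammalian lines: LLC-PK11 (pig kidney epithelial cells), HepG2 (human hepatoma cells) and Vero (monkey kidney […]). Compounds with no cytotoxicity up to the highest tested concentration, 48, were recorded as NC.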

A further assay relates to HepG2. The assay can be described thus: Cytotoxicity against human HepG2 cells. Format: cell-based. The essentials:
as §1

Assay [1] is described as follows: Cytotoxicity against pig LLC-PK11 cells. To be noted: Sus scrofa. Type of assay: cell-based. The essentials: as §1
A short description of assay [2]: Selectivity index, IC50 for african green monkey (Cercopithecus aethiops) Vero cells to IC50 for chloroquine-resistant Plasmodium falciparum W2.
Assay [3] has as its system Plasmodium falciparum. The assay can be described thus: Antiplasmodial activity against chloroquine-sensitive Plasmodium falciparum D6 by LDH release assay. Type of assay: functional, organism-based. For orientation: LDH in the medium is a marker of cell lysis.
The nature of assay [4]: Selectivity index, IC50 for african green monkey (Cercopithecus aethiops) Vero cells to IC50 for chloroquine-sensitive Plasmodium falciparum D6. Format: functional. In short, it runs like this: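 The selectivity index of antimalarial activity was calculated from Vero cell cytotoxicity relative to the antiplasmodial IC50 against each P. falciparum clone (D6 or W2).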
For assay [5], the system named is Plasmodium falciparum. Briefly: Antiplasmodial activity against chloroquine-resistant Plasmodium falciparum W2 by LDH release assay. Format: functional, organism-based.

SMILES strings stand for the structures.

In the case of `COc1cccc2c1C(=O)c1c(O)c3c(c(O)c1C2=O)C[C@@](O)(C(=O)CO)C[C@@H]3O[C@H]1C[C@H](N)[C@H](O)[C@H](C)O1` [DOXORUBICIN], the results for the IC50 (in the assay on Vero; with HepG2; in assay [1]) were 20 µM, 0.42 µM and 0.85 µM, respectively.

With `Clc1ccc2c(NCCCNc3nc(NC4CCCCC4)nc(N4CCCCC4)n3)ccnc2c1`, the IC50 (as a rule, the concentration needed to halve the response being measured) in the assay with Vero turned out to be 34.3 µM; in the assay on HepG2 it was 8.3 µM; in the assay with Plasmodium falciparum [3], 1.74 µM; in assay [1] it was 10.5 µM; with Plasmodium falciparum [5], 2.22 µM. Further, the “Selectivity Index” value in assay [2] was determined as 15.4; in assay [4] it was 19.7.

For the compound `COc1cc(Nc2nc(NCCCNc3ccnc4cc(Cl)ccc34)nc(N3CCOCC3)n2)cc(OC)c1`, the IC50 in the assay on Vero is 32.7 µM; in the assay on HepG2, 25.4 µM; with Plasmodium falciparum [3], 0.25 µM; in assay [1] it was 8.3 µM; with Plasmodium falciparum [5] it was 0.22 µM. Also, the “Selectivity Index” value amounted to 148.6 in assay [2] and 130.8 in assay [4].

In the case of `C[C@@H]1CC[C@H]2[C@@H](C)C(=O)O[C@@H]3O[C@@]4(C)CC[C@@H]1[C@]32OO4` [ARTEMISININ], the “Selectivity Index” value in assay [2] is given as greater than 670; in assay [4], greater than 500. Also, the IC50 was 0.03 µM with Plasmodium falciparum [3] and 0.025 µM in the assay on Plasmodium falciparum [5].
